Compound activity as filed in PubChem.
STAT3 blocker – reduces IL-6 driven STAT3 reporter signal; U3A cells, IL-6 STAT3-luciferase reporter, luminescence; host cell line lacks STAT1; inhibition, % at 5.5 µM; actives 0.89% (n = 190,000);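 active = inhibition above the mean inhibition across all screened compounds plus 3 SD, cut at about 44% in these data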;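 also: 0% = DMSO only wells and 100% = 100 µM nifuroxazide control wells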
b-catenin transl – beta-catenin nuclear translocation modulation; HeLa beta-catenin nuclear translocation, immunofluorescence imaging; AID 1665; actives 0.3% (n = 190,000); nuclear translocation activity, % at 5 µM;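 active = nuclear translocation activity above 50% at 5 µM, with a well cell count of 50 or more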;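 also: per-cell ratio of nuclear to cytoplasmic median beta-catenin stain intensity; plate controls were DMSO negative control for no effect and GSK-3 inhibitor IX positive control for full effect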
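Signal – beta-catenin immunofluorescence imaging with DAPI · Test system – human HeLa cell line · Dosing – 5 µM primary single dose, 0.1% DMSO, 0.02–20 µM confirmation series · Measure – % activation, nuclear-to-cytoplasmic median beta-catenin signal ratio per cell · Incubation – 24 h compound exposure at 37°C, 5% CO2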
STAT3 act-1 – STAT3 signaling activation. U3A cells, IL-6 STAT3-luciferase reporter, luminescence; 100% = signal with IL-6 EC80 alone. activation (% of control), % at 5.6 µM. actives 0.91% (n = 190,000). AID 871;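 active = activation above the screen-wide mean of compound activation plus 3 SD, cut at about 130% in these data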;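 also: 0% = background luminescence of wells with medium and substrate only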
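Test system: STAT3-luciferase reporter U3A cells; Detection: reporter luminescence signal; Times: 1 h compound pre-exposure, 6 h IL-6 stimulation, 37 °C; Benchmarks: IL-6-only high control; Also added: IL-6 stimulus at 33 ng/mL final.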
MT stabilizer – microtubule stabilizers in HeLa cells. HeLa tubulin immunostaining HCS, 24 h; share of cells brighter than vehicle mean+2SD. % tubulin-high responders, % at 10 µM. actives 0.83% (n = 200,000);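 active = plate Z-score above 3 for both tubulin-high and condensed-nucleus cell shares, with cell loss under 80%, at 10 µM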;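 also: anti alpha tubulin signal scored within the nucleus-defined area of each cell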
STAT1 blocker – STAT1 signaling inhibition; NIH 3T3 STAT1-luciferase reporter, IFN-gamma, luminescence; inhibition, % at 5.5 µM; actives 0.35% (n = 200,000); AID 920;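 active = inhibition above a set limit, the mean inhibition across all tested compounds plus 3 SD, cut at about 34% in these data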;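 also: 0% = IFN-gamma with DMSO and 100% = IFN-gamma with 300 µM nifuroxazide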
STAT3 act-2 – confirmation of STAT3 signaling activators. shares compounds with STAT3 act-1. actives 64% (n = 1,200). potentiation (% of control), % at 5.7 µM. AID 1267. U3A STAT3-luciferase reporter, IL-6 potentiation, luminescence; U3A cells lack STAT1; 100 means same as IL-6 alone;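 active = percent activation of the STAT3 luciferase reporter above a set limit taken from the earlier primary screen, cut at about 130% in these data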;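 also: 0% = background signal of medium plus substrate and 100% = median of IL-6 with DMSO wells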
NFkB act 2 – counter-screen for STAT3 activators: NF-kappaB activation; activation (% of control), % at 5.7 µM; shares compounds with STAT3 act-1; AID 1309; human cells, NF-kappaB reporter activation; actives 11% (n = 1,200); in the data active = activation above about 120%;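 also: reporter induced by TNF-alpha stimulation; 100% = median of stimulated DMSO wells and 0% = no signal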
STAT1 act – counter-screen for STAT3 activators: STAT1 activation. shares compounds with STAT3 act-1. NIH 3T3 STAT1-luciferase reporter, IFN-gamma, luminescence. activation (% of control), % at 5.7 µM. actives 13% (n = 1,200). AID 1318;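 active = activation above the solvent-only control well mean plus 3 SD, set per screening run, cut at about 120% in these data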;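 also: 100% = IFN-gamma with DMSO median signal so 100% means no change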
Starred values were filed as active, the others as inactive; · = no result shown. Only some compounds are listed: those with a hit (about 2.4% of all), similar ones and a draw of the others.

SMILES	STAT3 blocker	b-catenin transl	STAT3 act-1	MT stabilizer	STAT1 blocker	STAT3 act-2	NFkB act 2	STAT1 act
Cn1nc(-c2ccc(Cl)cc2)c2cc(C(=O)NCCCN3CCOCC3)sc21	-62.8	·	155.4*	4.4	-1.5	133.6*	109.0	96.4
COc1ccc(Cl)cc1-c1nc(-c2ccc(Br)o2)no1	-85.6	2.5	174.1*	4.9	-3.0	159.9*	114.2	117.4
COc1cc(C(=S)N2CCOCC2)cc(OC)c1O	·	0.5	·	·	·	·	·	·
O=C(NC(=S)Nc1ccc(N2CCOCC2)c(Cl)c1)c1cncc(Br)c1	11.9	·	91.6	1.7	12.2	·	·	·
CC(C)OC(=O)c1cccnc1N1CCN(c2cccc(Cl)c2)CC1	-8.0	0.0	110.0	5.2	-0.1	·	·	·
Cc1nc(NC(=O)CC(C)C)sc1-c1csc(Nc2ccc(Cl)cc2)n1	-51.1	4.4	141.3*	3.1	6.0	120.4	100.5	98.6
COc1ccc(C)cc1NC(=O)Nc1ccc(Br)cn1	-51.3	·	143.7*	2.8	1.8	116.2	96.8	97.5
Cc1cc(NC(=O)c2cc(C(C)C)on2)nn1Cc1ccc(Cl)cc1	31.8	0.1	79.9	4.3	-9.2	·	·	·
Cc1ccc(S(=O)(=O)Nc2ccnc3ccccc23)cc1	9.3	-3.3	97.0	1.5	-1.0	·	·	·
CCC1=Nc2cc(C(=O)NCc3ccco3)ccc2Sc2ccc(Cl)cc21	-5.0	37.5	102.2	8.1	-5.3	·	·	·
COc1ccc(-c2nnc(Nc3nc4c(OC)cccc4s3)o2)cc1	-68.7	-1.1	159.1*	2.9	-7.0	136.5*	100.6	104.5
O=C(OCc1nc2ccccc2s1)c1cnccn1	-37.1	-5.8	136.2*	1.7	-16.6	145.8*	119.3	139.9*
O=C(Nc1nc2ccccc2n1CCN1CCCCC1)c1ccc(Cl)cc1	-18.2	-12.1	121.5	2.7	-0.5	·	·	·
CC(=O)N1CC2(NC(=O)c3ccccc3N2)c2ccccc21 (stereo unspecified)	·	-2.2	·	4.9	1.0	·	·	·
COC(=O)c1nn(-c2ccc(Oc3ccccc3)cc2)c(=O)cc1O	4.6	-0.6	98.2	10.0	26.0	·	·	·
COC(=O)/C(=C\c1ccc(O)cc1)c1nc2ccccc2[nH]1	-9.7	0.5	114.6	4.9	-28.6	·	·	·
COc1ccc(S(=O)(=O)Nc2c(C(=O)O)[nH]c3ccccc23)cc1OC	-41.8	-3.1	140.7*	3.7	-0.9	164.9*	109.5	100.1
CC(=O)NCCNC(=O)c1ccc(NC2=NC3CS(=O)(=O)CC3S2)cc1 (stereo unspecified)	·	0.6	·	·	·	·	·	·
Cc1cc(/C=N/n2cnnc2)c(O)c([N+](=O)[O-])c1	-42.6	-0.9	138.5*	2.4	-0.3	149.3*	98.5	95.2
COC(=O)CNC(=O)COC(=O)/C=C/c1ccccc1[N+](=O)[O-]	-35.1	-1.9	144.1*	2.6	22.3	139.8*	102.9	75.8
O=C(OCc1nc2ccccc2s1)C1CCN(C2=NS(=O)(=O)c3ccccc32)CC1	-44.2	0.7	146.7*	1.0	-13.7	142.4*	121.3*	134.3*
O=C(NC(CC(=O)N1CCN(c2ccc([N+](=O)[O-])cc2)CC1)c1ccccc1)c1ccccc1Cl (stereo unspecified)	11.6	·	90.4	2.6	-1.3	·	·	·
N#Cc1ccc(-c2ccc(OCC(=O)NCC(=O)Nc3ccc(F)c(F)c3F)cc2)cc1	-1.0	0.4	100.8	3.1	4.9	·	·	·
O=[N+]([O-])c1cccc(C(=Nc2ccc(Cl)cc2)NO)c1	-47.3	-0.9	147.8*	2.6	5.5	138.7*	98.4	99.3
COc1ccc(C(=O)c2ccc(N3CCOCC3)cc2)c(OC)c1	0.6	6.1	102.3	3.9	-6.2	·	·	·
SMILES	STAT3 blocker	b-catenin transl	STAT3 act-1	MT stabilizer	STAT1 blocker	STAT3 act-2	NFkB act 2	STAT1 act
Cc1ccc(N(C(=O)CNC(=O)c2ccco2)C(C(=O)NC2CCCC2)c2cccnc2)cc1C (stereo unspecified)	0.8	0.0	103.8	1.2	-7.7	·	·	·
Cn1c(C(=O)Nc2ccccc2)cc2sccc21	-78.7	-1.0	163.0*	3.1	-13.8	144.0*	122.7*	133.7*
COc1ccccc1NC(=O)NCc1nc(-c2ccc(C(F)(F)F)cc2)no1	·	1.2	·	·	·	·	·	·
O=C(Nc1c(Cl)cc(Cl)cc1-c1nc2ccccc2s1)c1ccc(Br)o1	-51.6	2.4	139.1*	1.9	11.2	114.8	100.9	70.6
CC1=NC(=O)C(N=Nc2ccccc2)N1c1ccccc1 (stereo unspecified)	-71.4	-0.5	163.0*	4.0	-30.2	161.9*	125.4*	160.3*
COc1ccc(C(=O)C(Sc2nnc(C)c(=O)[nH]2)c2ccc(OC)cc2)cc1 (stereo unspecified)	·	0.4	·	·	·	·	·	·
CCn1c(C)c(/C=N/Nc2nc3ccccc3s2)c2ccccc21	-44.8	-1.6	136.4*	2.5	-19.4	132.2	103.7	114.0
CCN(CC)S(=O)(=O)c1cccc(-c2nnc(SCc3nc4ccccc4s3)o2)c1	-45.9	·	139.2*	1.9	-12.8	122.2	110.6	115.1
COc1ccc(C2c3[nH]c4ccccc4c3CCN2C(=O)c2ccc(=O)n(C)n2)c(F)c1 (stereo unspecified)	-50.3	-0.7	148.4*	4.7	-9.9	153.5*	104.2	107.7
Cc1cc(S(=O)(=O)n2ccnc2)c(Cl)cc1Cl	20.0	1.7	89.4	2.2	16.2	·	·	·
CCCc1cc2c(=O)c(-c3nc4ccccc4s3)c(COCC(=O)O)oc2cc1O	-57.5	-1.7	151.2*	4.2	2.4	146.5*	115.9	104.5
Cc1cc(C)c2oc(-c3ccc(Cl)c(NC(=O)c4ccc(C#N)cc4F)c3)nc2c1	-81.4	0.1	173.2*	4.3	-11.1	165.2*	100.8	108.3
CCN(Cc1ccncc1)Cc1nc(CC2CC2)no1	-3.4	4.5	105.0	1.1	2.3	·	·	·
CC(=O)OCc1c(C)cc(C)c(/C=C(/C#N)C(N)=O)c1C	-7.1	-0.5	110.7	3.3	-8.4	·	·	·
COc1cc2cc(/C=C/C(=O)c3ccco3)c(Cl)nc2cc1OC	-45.5	1.8	138.9*	3.9	1.5	110.7	109.4	94.9
Cc1ccc2cc(C#N)c(N3CCCC3)nc2c1C	-46.5	-0.4	140.1*	4.6	-8.4	136.8*	116.7	132.5*
CCCN(CCC)C(=O)c1cc(-c2ccc3c(c2)OCO3)nc2ccccc12	-64.2	·	154.2*	0.7	-2.0	137.9*	101.0	93.2
